# Measured values reported in ChEMBL document CHEMBL4689842, “EUbOPEN Chemogenomics Library wave 1” (2021).
# System: Fibroblast
# Assay: Multiplex assay against human fibroblast
# Assay type: toxicity, cell-based
# Method in brief: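 On a CQ1 microscope at 37°C and 5% CO2, live cells were imaged after compound addition. They had been stained at seeding with Hoechst33342, BioTracker Green Microtubule Cytoskeleton Dye, MitoTracker Red and Annexin V Alexa Fluor 680. CellPathfinder machine-learning gating assigned cells to Hoechst high-intensity objects or normal cells, normal cells to healthy, pyknosed or fragmented nuclei, and pyknosed cells to mitotic or apoptotic. Tubulin, mitochondrial-mass and membrane-permeability phenotypes are per cents of healthy-nucleus cells.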
# [1] = 12 h, 1 µM, compound concentration 1 uM, replicate 1
# [2] = 12 h, 1 µM, compound concentration 1 uM, replicate 2
# [3] = 12 h, 10 µM, compound concentration 10 uM, replicate 1
# [4] = 12 h, 10 µM, compound concentration 10 uM, replicate 2
# [5] = 24 h, 1 µM, compound concentration 1 uM, replicate 1
# [6] = 24 h, 1 µM, compound concentration 1 uM, replicate 2
# [7] = 24 h, 10 µM, compound concentration 10 uM, replicate 1
# [8] = 24 h, 10 µM, compound concentration 10 uM, replicate 2
# [9] = 48 h, 1 µM, compound concentration 1 uM, replicate 1
# [10] = 48 h, 1 µM, compound concentration 1 uM, replicate 2
# [11] = 48 h, 10 µM, compound concentration 10 uM, replicate 1
# [12] = 48 h, 10 µM, compound concentration 10 uM, replicate 2
smiles,measurement,setting,value
Cc1nc(Cc2cccc(C(F)(F)F)c2)sc1-c1ccc(C(N)=O)nc1 [TP-024n],Population Apoptotic (%),[1],59%
same,Population Fragmented Nuclei (%),[1],16%
same,Population Healthy Nuclei (%),[1],45%
same,Population Hoechst High Intensity Objects (%),[1],11%
same,Population Membrane Permeable-Phenotype (%),[1],23%
same,Population Mitochondria Different-Phenotype (%),[1],3%
same,Population Mitotic Cells (%),[1],40%
same,Population Normal (%),[1],88%
same,Population Pyknosed Nuclei (%),[1],37%
same,Population Tubulin-Different-Phenotype (%),[1],33%
same,Total Cell Count,[1],125
same,Population Apoptotic (%),[2],50%
same,Population Fragmented Nuclei (%),[2],0%
same,Population Healthy Nuclei (%),[2],94%
same,Population Membrane Permeable-Phenotype (%),[2],2%
same,Population Mitochondria Different-Phenotype (%),[2],18%
same,Population Mitotic Cells (%),[2],50%
same,Population Pyknosed Nuclei (%),[2],5%
same,Population Tubulin-Different-Phenotype (%),[2],16%
same,Total Cell Count,[2],130
same,Population Apoptotic (%),[3],63%
same,Population Fragmented Nuclei (%),[3],25%
same,Population Healthy Nuclei (%),[3],37%
same,Population Hoechst High Intensity Objects (%),[3],14%
same,Population Membrane Permeable-Phenotype (%),[3],2%
same,Population Mitochondria Different-Phenotype (%),[3],16%
same,Population Mitotic Cells (%),[3],36%
same,Population Normal (%),[3],86%
same,Population Pyknosed Nuclei (%),[3],36%
same,Population Tubulin-Different-Phenotype (%),[3],67%
same,Total Cell Count,[3],150
same,Population Apoptotic (%),[4],66%
same,Population Fragmented Nuclei (%),[4],17%
same,Population Healthy Nuclei (%),[4],67%
same,Population Hoechst High Intensity Objects (%),[4],4%
same,Population Membrane Permeable-Phenotype (%),[4],9%
same,Population Mitochondria Different-Phenotype (%),[4],21%
same,Population Mitotic Cells (%),[4],33%
same,Population Normal (%),[4],95%
same,Population Pyknosed Nuclei (%),[4],14%
same,Population Tubulin-Different-Phenotype (%),[4],11%
same,Total Cell Count,[4],44
same,Population Apoptotic (%),[5],46%
same,Population Fragmented Nuclei (%),[5],17%
same,Population Healthy Nuclei (%),[5],51%
same,Population Hoechst High Intensity Objects (%),[5],11%
same,Population Membrane Permeable-Phenotype (%),[5],31%
same,Population Mitochondria Different-Phenotype (%),[5],1%
same,Population Mitotic Cells (%),[5],53%
same,Population Normal (%),[5],88%
same,Population Pyknosed Nuclei (%),[5],32%
same,Population Tubulin-Different-Phenotype (%),[5],29%
same,Total Cell Count,[5],113
same,Population Apoptotic (%),[6],50%
same,Population Fragmented Nuclei (%),[6],5%
same,Population Healthy Nuclei (%),[6],91%
same,Population Hoechst High Intensity Objects (%),[6],5%
same,Population Membrane Permeable-Phenotype (%),[6],1%
same,Population Mitochondria Different-Phenotype (%),[6],7%
same,Population Mitotic Cells (%),[6],50%
same,Population Normal (%),[6],95%
same,Population Pyknosed Nuclei (%),[6],3%
same,Population Tubulin-Different-Phenotype (%),[6],15%
same,Total Cell Count,[6],126
same,Population Apoptotic (%),[7],64%
same,Population Fragmented Nuclei (%),[7],19%
same,Population Healthy Nuclei (%),[7],57%
same,Population Hoechst High Intensity Objects (%),[7],13%
same,Population Membrane Permeable-Phenotype (%),[7],5%
same,Population Mitochondria Different-Phenotype (%),[7],12%
same,Population Mitotic Cells (%),[7],35%
same,Population Normal (%),[7],86%
same,Population Pyknosed Nuclei (%),[7],23%
same,Population Tubulin-Different-Phenotype (%),[7],58%
same,Total Cell Count,[7],152
same,Population Apoptotic (%),[8],44%
same,Population Fragmented Nuclei (%),[8],14%
same,Population Healthy Nuclei (%),[8],58%
same,Population Hoechst High Intensity Objects (%),[8],2%
same,Population Membrane Permeable-Phenotype (%),[8],25%
same,Population Mitochondria Different-Phenotype (%),[8],32%
same,Population Mitotic Cells (%),[8],55%
same,Population Normal (%),[8],97%
same,Population Pyknosed Nuclei (%),[8],26%
same,Population Tubulin-Different-Phenotype (%),[8],22%
same,Total Cell Count,[8],60
same,Population Apoptotic (%),[9],52%
same,Population Fragmented Nuclei (%),[9],21%
same,Population Healthy Nuclei (%),[9],58%
same,Population Hoechst High Intensity Objects (%),[9],19%
same,Population Membrane Permeable-Phenotype (%),[9],22%
same,Population Mitochondria Different-Phenotype (%),[9],1%
same,Population Mitotic Cells (%),[9],47%
same,Population Normal (%),[9],80%
same,Population Pyknosed Nuclei (%),[9],20%
same,Population Tubulin-Different-Phenotype (%),[9],31%
same,Total Cell Count,[9],116
same,Population Apoptotic (%),[10],33%
same,Population Fragmented Nuclei (%),[10],16%
same,Population Healthy Nuclei (%),[10],80%
same,Population Hoechst High Intensity Objects (%),[10],11%
same,Population Membrane Permeable-Phenotype (%),[10],12%
same,Population Mitochondria Different-Phenotype (%),[10],0%
same,Population Mitotic Cells (%),[10],66%
same,Population Normal (%),[10],88%
same,Population Pyknosed Nuclei (%),[10],3%
same,Population Tubulin-Different-Phenotype (%),[10],35%
same,Total Cell Count,[10],98
same,Population Apoptotic (%),[11],77%
same,Population Fragmented Nuclei (%),[11],19%
same,Population Healthy Nuclei (%),[11],64%
same,Population Hoechst High Intensity Objects (%),[11],9%
same,Population Membrane Permeable-Phenotype (%),[11],11%
same,Population Mitochondria Different-Phenotype (%),[11],15%
same,Population Mitotic Cells (%),[11],22%
same,Population Normal (%),[11],90%
same,Population Pyknosed Nuclei (%),[11],16%
same,Population Tubulin-Different-Phenotype (%),[11],44%
same,Total Cell Count,[11],148
same,Population Apoptotic (%),[12],25%
same,Population Fragmented Nuclei (%),[12],27%
same,Population Healthy Nuclei (%),[12],68%
same,Population Hoechst High Intensity Objects (%),[12],10%
same,Population Membrane Permeable-Phenotype (%),[12],5%
same,Population Mitochondria Different-Phenotype (%),[12],7%
same,Population Mitotic Cells (%),[12],75%
same,Population Normal (%),[12],89%
same,Population Pyknosed Nuclei (%),[12],3%
same,Population Tubulin-Different-Phenotype (%),[12],52%
same,Total Cell Count,[12],124
